From ChEMBL document CHEMBL1154008, “Synthesis and in vitro activity of new tetrahydronaphtho[1,2-b]azepine derivatives against Trypanosoma cruzi and Leishmania chagasi parasites” (Bioorg Med Chem Lett, 2009)
pIC50: −log10 of the molar value.

Columns and labels:
Leishmania chagasi = assay: Antiparasitic activity against Leishmania chagasi MHOM/BR/74/PP75 promastigotes infected in human THP1 cells after 72 hrs; settings: MHOM/BR/74/PP75, THP-1, 72 h
[1] = Cytotoxicity against human THP1 cells after 72 hrs by MTT assay; type: cell-based; settings: THP-1 cells
Summary of the method: (§1)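 Vero or transformed THP-1 cells exposed to a 3-fold compound dilution series, in triplicate, for 72 h at 37 °C. Toxicity read by MTT reduction. CC50/CC90 taken as the concentrations killing 50% or 90% of cells. Values are representative of one experiment out of three.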

[2] = Selectivity index, ratio of CC50 for human THP1 cells to IC50 for Leishmania chagasi MHOM/BR/74/PP75 promastigotes; type: functional, THP-1
Summary of the method: (§2)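 SI calculated as Vero CC50 divided by T. cruzi IC50, or THP-1 CC50 divided by L. chagasi IC50. Both values come from 72 h exposures: parasites at 27 °C, mammalian cells at 37 °C with MTT read-out.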

Trypanosoma cruzi [3] = assay: Antiparasitic activity against Trypanosoma cruzi 320I04 epimastigotes […] after 72 hrs; type: functional, organism-based
Summary of the method: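 Free parasite forms (T. cruzi 320I04 epimastigotes; L. chagasi MHOM/BR/74/PP75 promastigotes) exposed to compounds for 72 h at 27 °C. IC50/IC90 taken as the concentrations giving 50% or 90% growth inhibition. Values are representative of one experiment out of three.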

Trypanosoma cruzi [4] = assay: Antiparasitic activity against Trypanosoma cruzi 320I04 intracellular amastigotes infected in african green monkey Vero cells after 72 hrs; type: functional, organism-based; settings: 320I04, Vero
[5] = Cytotoxicity against african green monkey Vero cells after 72 hrs by MTT assay; type: cell-based; settings: chlorocebus sabaeus; summary of the method: as §1
[6] = Selectivity index, ratio of CC50 for african green monkey Vero cells to IC50 for Trypanosoma cruzi 320I04 epimastigotes; type: functional; summary of the method: as §2
[7] = Selectivity index, ratio of CC50 for african green monkey Vero cells to IC50 for Trypanosoma cruzi 320I04 intracellular amastigotes; type: functional

Structure (SMILES) | pIC50 (Leishmania chagasi) | IC90 (Leishmania chagasi) | CC50 at 72 h [1] | CC90 at 72 h [1] | Ratio CC50/IC50 [2] | pIC50 (Trypanosoma cruzi [3]) | IC90 (Trypanosoma cruzi [3]) | pIC50 (Trypanosoma cruzi [4]) | IC90 (Trypanosoma cruzi [4]) | CC50 at 72 h [5] | CC90 at 72 h [5] | Ratio CC50/IC50 [6] | Ratio CC50/IC50 [7]
C[C@@H]1[C@H](O)[C@@H](C)/C=C/C=C/C=C/C=C/C=C/C=C/C=C/[C@H](O[C@@H]2O[C@H](C)[C@@H](O)[C@H](N)[C@@H]2O)C[C@@H]2O[C@](O)(C[C@@H](O)C[C@@H](O)[C@H](O)CC[C@@H](O)C[C@@H](O)CC(=O)O[C@H]1C)C[C@H](O)[C@H]2C(=O)O [AMPHOTERICIN B] | 8.00 | 0.03 µM | 0.17 µM | 0.18 µM | 17 | – | – | – | – | – | – | – | –
Clc1ccc([C@@H]2C[C@@H]3Cc4ccc5ccccc5c4N2O3)cc1 | 4.45 | 43.1 µM | > 300 µM | > 300 µM | >8.5 | 4.41 | 105 µM | 4.79 | 83.4 µM | 287 µM | > 300 µM | 7.4 | >17.7
O=[N+]([O-])c1ccccc1[C@@H]1C[C@@H]2Cc3ccc4ccccc4c3N1O2 | 4.39 | 209 µM | > 300 µM | > 300 µM | >7.3 | 5.85 | 29.3 µM | < 4.00 | > 100 µM | 40.2 µM | > 300 µM | 28.7 | <0.4
O[C@@H]1Cc2ccc3ccccc3c2N[C@H](c2ccc(Cl)cc2)C1 | 4.59 | 52.9 µM | 36.2 µM | 122 µM | 1.4 | 5.49 | 24.8 µM | < 4.00 | > 100 µM | 95 µM | > 250 µM | 29.7 | <1
O[C@@H]1Cc2ccc3ccccc3c2N[C@H](c2cccc(Cl)c2)C1 | 5.22 | 67.3 µM | 43.2 µM | 177 µM | 7.2 | 5.85 | 54.9 µM | 4.63 | > 30 µM | 30.7 µM | > 200 µM | 21.9 | 1.3
O[C@@H]1Cc2ccc3ccccc3c2N[C@H](c2ccc(Br)cc2)C1 | 4.73 | 37.1 µM | 79 µM | > 200 µM | 4.3 | 4.99 | 15.9 µM | 5.00 | 29.7 µM | 66.1 µM | > 200 µM | 6.5 | 6.7
c1ccc([C@@H]2C[C@@H]3Cc4ccc5ccccc5c4N2O3)cc1 | 4.67 | 175 µM | > 350 µM | > 350 µM | >16.5 | 4.94 | > 350 µM | < 4.00 | > 100 µM | 72.9 µM | > 350 µM | 6.3 | <0.7
CC1CS(=O)(=O)CCN1/N=C/c1ccc([N+](=O)[O-])o1 (stereo unspecified) [NIFURTIMOX] | – | – | – | – | – | 5.32 | 17 µM | – | 11 µM | 114 µM | > 300 µM | – | –
Clc1ccccc1[C@@H]1C[C@@H]2Cc3ccc4ccccc4c3N1O2 | 3.74 | > 300 µM | > 300 µM | > 300 µM | >1.6 | 4.00 | 293 µM | < 4.00 | > 100 µM | 37.2 µM | > 300 µM | 0.4 | <0.4
Brc1cccc([C@@H]2C[C@@H]3Cc4ccc5ccccc5c4N2O3)c1 | 4.98 | 31.3 µM | > 250 µM | > 250 µM | >24 | 4.76 | 82.3 µM | 4.74 | 76.3 µM | > 250 µM | > 250 µM | >14.3 | >13.6
Cc1cccc([C@@H]2C[C@H](O)Cc3ccc4ccccc4c3N2)c1 | 4.38 | 134 µM | 89.9 µM | 116 µM | 2.2 | 4.78 | 42.7 µM | 4.48 | > 30 µM | 87.4 µM | > 250 µM | 5.3 | 2.6
Cc1cccc([C@@H]2C[C@@H]3Cc4ccc5ccccc5c4N2O3)c1 | 4.45 | 41.2 µM | > 300 µM | > 300 µM | >8.5 | 4.77 | 44.1 µM | < 4.00 | > 100 µM | > 300 µM | > 300 µM | >17.6 | >3
COc1cccc([C@@H]2C[C@@H]3Cc4ccc5ccccc5c4N2O3)c1 | 4.79 | 49.5 µM | > 300 µM | > 300 µM | >18.3 | 4.08 | > 300 µM | 4.05 | > 100 µM | > 300 µM | > 300 µM | >3.6 | >3.3
O[C@@H]1Cc2ccc3ccccc3c2N[C@H](c2ccc(Cl)cc2Cl)C1 | 4.96 | 28.2 µM | 79.4 µM | 92.7 µM | 7.2 | 6.00 | 19.4 µM | < 4.52 | > 30 µM | 45.4 µM | > 200 µM | 45.4 | <1.5
Brc1ccc([C@@H]2C[C@@H]3Cc4ccc5ccccc5c4N2O3)cc1 | 4.13 | > 250 µM | > 250 µM | > 250 µM | >3.4 | 4.94 | 176 µM | < 4.00 | > 100 µM | > 250 µM | > 250 µM | 21.9 | –
O[C@@H]1Cc2ccc3ccccc3c2N[C@H](c2ccc(F)cc2)C1 | 4.68 | 120 µM | 81.9 µM | > 250 µM | 3.9 | 5.96 | 11.6 µM | 4.83 | > 30 µM | 100 µM | > 250 µM | 91.4 | 6.8
O[C@@H]1Cc2ccc3ccccc3c2N[C@H](c2ccccc2)C1 | 4.34 | 67.1 µM | 102 µM | > 300 µM | 2.2 | 5.24 | 35.1 µM | 4.71 | > 30 µM | 108 µM | > 268 µM | 18.9 | 5.6
Fc1ccc([C@@H]2C[C@@H]3Cc4ccc5ccccc5c4N2O3)cc1 | 4.15 | 113 µM | > 300 µM | > 300 µM | >4.3 | 4.04 | > 300 µM | < 4.00 | > 100 µM | > 300 µM | > 300 µM | >3.3 | >3
Clc1ccc([C@@H]2C[C@@H]3Cc4ccc5ccccc5c4N2O3)c(Cl)c1 | 4.66 | 45.8 µM | > 250 µM | > 250 µM | >11.3 | 4.28 | > 250 µM | < 3.60 | > 250 µM | 55 µM | > 250 µM | 1 | <0.2
Clc1cccc([C@@H]2C[C@@H]3Cc4ccc5ccccc5c4N2O3)c1 | 4.49 | > 300 µM | > 300 µM | > 300 µM | >9.2 | 4.90 | 80.1 µM | 4.88 | > 100 µM | > 300 µM | > 300 µM | >23.8 | >22.9
O[C@@H]1Cc2ccc3ccccc3c2N[C@H](c2cccc(Br)c2)C1 | 4.74 | 55.7 µM | 41.7 µM | > 250 µM | 2.3 | 4.97 | 19.4 µM | < 4.00 | > 100 µM | 49.5 µM | > 250 µM | 4.6 | 0.5
